Each structure is given as a SMILES string. The source made the active and inactive calls. The calls are words filed in the database; no cut-off is given here.

The text below walks through data of ChEMBL document CHEMBL3244032, “Synthesis and antiviral acticity of some phosphates of the broad-spectrum antiviral nucleoside, 1-beta-D-ribofuranosyl-1,2,4-triazole-3-carboxamide (ribavirin)” (J Med Chem, 1978).

One data set deals with Vaccinia virus. The data set can be described thus: Antiviral activity against Vaccinia virus infected in human KB cells assessed as inhibition of virus-induced cytopathic effect at 1 to 1000 ug/ml after 72 hrs. The class given is functional, organism-based. The conditions noted are these: Orthopoxvirus vaccinia. Background: Damage to the host cells serves as the signal in cytopathic effect assays.

In the next data set the test system is Human alphaherpesvirus 1. Description: Antiviral activity against HSV1 infected in human KB cells assessed as inhibition of virus-induced cytopathic effect at 1 to 1000 ug/ml after 72 hrs. The class given is functional, organism-based. Summed up: (§1)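 KB cell monolayers (24 h old) infected with 320 cell culture 50% infectious doses/mL of virus; compound added 15 min after infection at 1000 to 1 μg/mL. Plates incubated 72 h at 37 °C and scored for inhibition of viral CPE. Activity was expressed as a virus rating that accounts for cytotoxicity and CPE in treated versus untreated cells. VR 0.5 or above was taken as definite activity.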

For a further data set, the system named is Human respirovirus 3. The data set can be described thus: Antiviral activity against Parainfluenza virus type 3 infected in human KB cells assessed as inhibition of virus-induced cytopathic effect at 1 to 1000 ug/ml after 72 hrs. The class given is functional, organism-based. In short, it runs like this: as §1
The test system of data set [1] is KB. Description: Antiviral activity against Rhinovirus type 13 infected in human KB cells assessed as inhibition of virus-induced cytopathic effect at 1 to 1000 ug/ml after 72 hrs. The class given is functional, cell-based. Conditions: Human rhinovirus A13. Summed up: as §1
Data set [2] concerns KB. Description: Antiviral activity against Adenovirus type 3 infected in human KB cells assessed as inhibition of virus-induced cytopathic effect at 1 to 1000 ug/ml after 72 hrs. The class given is functional, cell-based. Conditions: Human adenovirus 3. In short, it runs like this:
as §1

Data set [3] deals with Mus musculus. The data set can be described thus: Toxicity in Swiss mouse infected with Influenza A2 virus Japan 305 assessed as survival at 75 mg/kg/day, po bid administered for 9 days started at 4 hrs prior to infection. The conditions noted are these: in vivo. The class given is organism-based. On the set-up: route oral.
The test system of data set [4] is Mus musculus. Description: Toxicity in Swiss mouse infected with Influenza B virus Lee assessed as survival at 75 mg/kg/day, ip bid administered for 9 days started at 4 hrs prior to infection. The data set is classed as organism-based. On the set-up: route intraperitoneal. The conditions noted are these: in vivo.
Data set [5] concerns Mus musculus. Description: Toxicity in Swiss mouse infected with Murine hepatitis virus Friend-Braunsteiner assessed as survival at 75 mg/kg/day, ip bid administered for 8 days started at 2 hrs prior to infection. The data set is classed as organism-based. Conditions: in vivo. Further details: route intraperitoneal.
For data set [6], the system named is Mus musculus. Description: Toxicity in Swiss mouse infected with Murine hepatitis virus Friend-Braunsteiner assessed as survival at 37.5 mg/kg/day, ip bid administered for 8 days started at 2 hrs prior to infection. The class given is organism-based. Further details: route intraperitoneal. Conditions: in vivo.
Data set [7] concerns Mus musculus. Description: Toxicity in Swiss mouse infected with Murine hepatitis virus Friend-Braunsteiner assessed as survival at 18.8 mg/kg/day, ip bid administered for 8 days started at 2 hrs prior to infection. The data set is classed as organism-based. Further details: route intraperitoneal. Conditions: in vivo.
The subject of data set [8] is Influenza A virus. The data set can be described thus: Antiviral activity against Influenza A2 virus Japan 305 infected in Swiss mouse assessed as survival at 75 mg/kg/day, po bid administered for 9 days relative to control. The data set is classed as functional, organism-based.
Data set [9] concerns Influenza B virus. The data set can be described thus: Antiviral activity against Influenza B virus Lee infected in Swiss mouse assessed as survival at 75 mg/kg/day, ip bid administered for 9 days relative to control. The data set is classed as functional, organism-based. In short, it runs like this:
(§2)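 Swiss mice, 14-16 g, given virus intranasally at a dose lethal to 95%. Dosed intraperitoneally twice daily for 9 days, starting 4 h before infection; controls got saline. Survivors counted on day 21 postinfection; survival compared by χ² analysis. Mean survival time is from animals dying on or before day 21 and was compared by t test.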

Data set [10] relates to Murine hepatitis virus. The data set can be described thus: Antiviral activity against Murine hepatitis virus Friend-Braunsteiner infected in Swiss mouse assessed as survival at 18.8 to 75 mg/kg/day, ip bid administered for 8 days relative to control. The data set is classed as functional, organism-based. Summed up:
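Swiss mice of 16-18 g were inoculated ip with a 95% lethal dose of virus. Treatment was given ip twice daily for 8 days, starting 2 h before inoculation, at 75, 37.5 or 18.8 mg/kg/day; placebo controls received saline. Survivors were counted on day 21 postinfection and compared by χ² analysis. Mean survival time covered animals dying by day 21 and was compared by t test. Uninfected toxicity controls were included.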

Data set [11] deals with Influenza A virus. Description: Antiviral activity against Influenza A2 virus Japan 305 infected in Swiss mouse assessed as mean survival time at 75 mg/kg/day, po bid administered for 9 days (reference value: 9 days). The class given is functional.
In data set [12] the test system is Influenza B virus. The data set can be described thus: Antiviral activity against Influenza B virus Lee infected in Swiss mouse assessed as mean survival time at 75 mg/kg/day, ip bid administered for 9 days (reference value: 11.2 days). Conditions: route intraperitoneal. The data set is classed as functional. In short, it runs like this:
as §2

The test system of data set [13] is Murine hepatitis virus. The data set can be described thus: Antiviral activity against Murine hepatitis virus Friend-Braunsteiner infected in Swiss mouse assessed as mean survival time at 75 mg/kg/day, ip bid administered for 8 days (reference value: 5.2 days). The class given is functional. The conditions noted are these: route intraperitoneal. Summed up:
(§3)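 Swiss mice, 16-18 g, inoculated ip with a 95% lethal dose of virus. Dosed ip twice daily for 8 days, beginning 2 h before inoculation, at 18.8, 37.5 or 75 mg/kg/day; controls got saline. Survivors counted on day 21; survival compared by χ² analysis. Mean survival time is from deaths on or before day 21, compared by t test.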

Data set [14] relates to Murine hepatitis virus. Description: Antiviral activity against Murine hepatitis virus Friend-Braunsteiner infected in Swiss mouse assessed as mean survival time at 37.5 mg/kg/day, ip bid administered for 8 days (reference value: 5.2 days). The data set is classed as functional. The conditions noted are these: route intraperitoneal. Summed up: as §3
The test system of data set [15] is Murine hepatitis virus. The data set can be described thus: Antiviral activity against Murine hepatitis virus Friend-Braunsteiner infected in Swiss mouse assessed as mean survival time at 18.8 mg/kg/day, ip bid administered for 8 days (reference value: 5.2 days). The data set is classed as functional. Conditions: route intraperitoneal. Summed up: as §3
Data set [16] can be described thus: Toxicity in Swiss mouse. The data set is classed as organism-based. Conditions: in vivo.
Data set [17] concerns Murine hepatitis virus. The data set can be described thus: Antiviral activity against Murine hepatitis virus Friend-Braunsteiner infected in ip dosed Swiss mouse assessed as most effective dose administered bid for 8 days. The class given is functional. In short, it runs like this:
as §3

For the compound `NC(=O)c1ncn([C@@H]2O[C@H](COP(=O)(O)OP(=O)(O)O)[C@@H](O)[C@H]2O)n1`, the result in the data set on Vaccinia virus, in the data set with Human alphaherpesvirus 1, in the data set on Human respirovirus 3 and in the data set with KB [1] was Active. In addition, the outcome in the data set on KB [2] was inactive.

Regarding `NC(=O)c1ncn([C@@H]2O[C@H](CO)[C@@H](O)[C@H]2O)n1`, the outcome with Vaccinia virus, with Human alphaherpesvirus 1, in the data set with Human respirovirus 3, in the data set on KB [1] and with KB [2] was Active.

Regarding `NC(=O)c1ncn([C@@H]2O[C@H](COP(=O)(O)OP(=O)(O)OP(=O)(O)O)[C@@H](O)[C@H]2O)n1`, the outcome in the data set on Vaccinia virus, in the data set on Human alphaherpesvirus 1, in the data set on Human respirovirus 3 and in the data set on KB [1] was Active. In the data set on KB [2], the result was inactive.

Turning to `NC(=O)c1ncn([C@@H]2O[C@H](COP(=O)([O-])[O-])[C@@H](O)[C@H]2O)n1.[Li+].[Li+]`, the outcome in the data set on Vaccinia virus, with Human alphaherpesvirus 1, in the data set with Human respirovirus 3, in the data set on KB [1], in the data set with Influenza A virus [8] and in the data set on Influenza B virus [9] was Active. Moreover, the outcome with Murine hepatitis virus [10] was Active. Further, the result in the data set with KB [2] was inactive. Moreover, the Activity result in the data set with Mus musculus [3] is reported as “Non-toxic”; in the data set on Mus musculus [4], “Non-toxic”; in the data set on Mus musculus [5], “Non-toxic”; in the data set on Mus musculus [6], “Non-toxic”; with Mus musculus [7], “Non-toxic”; with Murine hepatitis virus [17] it was 37.5 mg/kg/day. Moreover, the MSD in the data set on Influenza A virus [11] came out at 7.6 days; with Influenza B virus [12], 13.3 days; in the data set with Murine hepatitis virus [13], 6.1 days; with Murine hepatitis virus [14], 6 days; with Murine hepatitis virus [15], 5.3 days. For the same compound, the MTD in data set [16] turned out to be 150 mg/kg/day.

`NC(=O)c1ncn([C@@H]2O[C@@H]3COP(=O)(O)O[C@H]3[C@H]2O)n1`: the outcome in the data set on Vaccinia virus, with Human alphaherpesvirus 1, in the data set with Human respirovirus 3 and with KB [1] was Active. Further, the outcome in the data set on KB [2] was inactive.

With `NC(=O)c1ncn([C@@H]2O[C@H](CO)[C@H]3OP(=O)(O)O[C@H]32)n1`, the outcome with Vaccinia virus, in the data set on Human alphaherpesvirus 1, in the data set with Human respirovirus 3 and with KB [1] was Active. Besides, in the data set with KB [2], the result was inactive.
